# PGC1a Ac signal: raises PGC1a acetylation signal in U2OS cells | U2OS PGC1a acetylation AlphaScreen, overnight | activation, % at 15.6 µM | actives 0.21% (n = 350,000);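 active = every replicate reaching activation of at least 50%, whatever the mean replicate activation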;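 note: hits raise the AlphaScreen acetylation signal above neutral controls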
#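 System – flag-PGC1a/GCN5 U2OS cells · Quantity – 7000 U2OS cells per well · Signal – AlphaScreen proximity luminescence, anti-acetyl-lysine antibody · Schedule – overnight compound treatment, 37 °C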
# An asterisk follows results filed as active. The full list was thinned out, with hits kept by preference.
SMILES,PGC1a Ac signal
COc1cc(C2C(C#N)=C(N)Oc3c2oc(CO)cc3=O)cc(OC)c1OC (stereo not drawn),102.1*
CCOC(=O)c1[nH]c(C)c(C(=O)Nc2cc(Cl)ccc2C)c1C,77.8*
CCc1ccc(C(=O)CN(C#N)c2nc(C)cc(C)n2)cc1,-48.8
CCCCn1c(SCC(=O)NCc2ccc3c(c2)OCO3)nnc1C(CC)N(C)C (stereo not drawn),-43.7
CCC(=O)NC(c1cccs1)c1ccc2cccnc2c1O (stereo not drawn),-47.4
C=CCn1c(SCc2c(C)noc2C)nc2ccccc2c1=O,74.0*
O=C1Nc2ccccc2N=C(c2ccccc2)C1N(Cc1ccc(F)cc1)C(=O)c1cccnc1 (stereo not drawn),-40.5
O=C(Nc1cccc(F)c1)N1CC(=O)N2[C@@H](CO)[C@@H](c3ccc(C#Cc4cccnc4)cc3)[C@@H]2C1,-40.7
CC(Oc1ccc2c3c(c(=O)oc2c1)CCC3)C(=O)N[C@@H](Cc1ccccc1)C(=O)O (stereo partly drawn),-74.6
CC1(C)CC2(CCO1)OC(=O)CC2C(=O)Nc1cccc2ccccc12 (stereo not drawn),71.6*
C(=C\c1ccccc1)/CN1CCN(C(c2ccnc3ccccc23)c2nnnn2C2CCCCC2)CC1 (stereo not drawn),64.7*
C[C@@H]1CN([C@H](C)CO)C(=O)c2cc(NC(=O)CCCCCC(=O)Nc3ccccc3N)ccc2O[C@H]1CN(C)S(=O)(=O)c1ccc(Cl)cc1,-59.6
C[C@@H]1CN([C@@H](C)CO)C(=O)CCCn2cc(nn2)CO[C@H]1CN(C)S(=O)(=O)c1ccccc1,-47.3
Cc1ccc(Cl)cc1N1CCN(C(=O)CSc2nnc3n2C(C)(C)Cc2ccccc2-3)CC1,51.8*
OC[C@H]1[C@@H](c2ccc(C#CC3CCCC3)cc2)[C@@H]2CN(CCC(F)(F)F)CCCCN12,60.2*
C[C@H](CO)N1C[C@H](C)[C@H](CN(C)Cc2ccc(C(=O)Nc3ccccc3N)cc2)Oc2c(NC(=O)c3ccncc3)cccc2C1=O,-51.6
O=C(Cc1ccccc1)N1CCN(c2ccc([N+](=O)[O-])cc2)CC1,117.6*
C[C@H]1CN([C@@H](C)CO)C(=O)c2cccc(NC(=O)C3CCCCC3)c2O[C@H]1CN(C)Cc1ccc(C(=O)Nc2ccccc2N)cc1,173.2*
COc1cccc(C(=O)Nn2cnnc2)c1OC,-74.9
O=C(N/N=C/C(Br)=C/c1ccccc1)c1ccccc1F,57.5*
Cc1ccc(Nc2nc(-c3c(C)nc4ccccn34)cs2)cc1,121.3*
CCCCC(C(=O)O)C(C)CC(=O)Nc1nncs1 (stereo not drawn),-44.9
CCOC(=O)C1=CC[C@@H](c2ccc([N+](=O)[O-])cc2)N(S(=O)(=O)c2ccc(C)cc2)[C@H]1c1ccccc1,56.6*
O=C(Nc1nc2cc3c(cc2s1)OCCO3)c1ccncc1,-62.2
CCn1c2ccccc2c2cc(/C=N/NC(=O)c3ccccc3)ccc21,-43.1
SMILES,PGC1a Ac signal
Fc1cccc(-c2ccc([C@@H]3[C@@H]4CN(Cc5nccs5)C[C@H]3N4)cc2)c1,75.2*
C=CS(=O)(=O)N(Cc1ccccc1Br)[C@H](CO)Cc1ccccc1,-44.1
Fc1ccc(CO/N=C/C2=C(Cl)c3ccccc3CC2)cc1,-79.1
CCN(CC)c1cc(Cl)nc(N)n1,-43.2
N#Cc1ccc(Oc2cccnc2)cc1C#N,52.7*
C[C@H](CO)N1C[C@H](C)[C@@H](CN(C)CC2CCCCC2)Oc2c(NC(=O)c3nc4ccccc4s3)cccc2C1=O,-54.8
COC(=O)c1cc(Cl)c(NS(=O)(=O)c2ccccc2)cc1OC,-48.3
O=C1C(Nc2ccccc2)=C/C(=N/S(=O)(=O)c2cccs2)c2ccccc21,-59.3
CCc1ccc(Nc2nnc(SCC(=O)Nc3ccc(C(=O)O)cc3)s2)cc1,-46.1
CC(C)(C)c1ccc(C(=O)Nc2ccc(C(=O)NCc3cccnc3)cc2)cc1,101.5*
C/C(N)=C(/C#N)C(=O)COc1ncnc2ccc(Br)cc12,89.8*
Cc1noc(C)c1S(=O)(=O)Nc1ccc2c(c1)C(=O)N([C@H](C)CO)C[C@H](C)[C@H](CN(C)C(=O)c1ccncc1)OCCCC[C@@H](C)O2,-41.1
O=C(Cn1c2ccccc2c(=O)c2ccccc21)N/N=C/c1cc([N+](=O)[O-])ccc1N1CCCCCC1,52.8*
Cc1ccc(C)n1-c1ccc(-c2nnco2)cc1,-52.4
CCOC(=O)N1C/C(=C\c2ccccc2)C(=O)/C(=C/c2ccccc2)C1,497.4*
Cc1cc(C)cc(OC(=O)CS(=O)c2ccc(C(F)(F)F)cc2[N+](=O)[O-])c1 (stereo not drawn),63.9*
CCOC(=O)c1nc(S(C)(=O)=O)ncc1Cl,131.7*
CCOC(=O)CC(S(=O)(=O)c1ccccc1)S(=O)(=O)c1ccccc1,96.0*
CCC(=O)N[C@H]1CC[C@H](CCNC(=O)Nc2ccc(C(F)(F)F)cc2)O[C@H]1CO,-60.3
Cc1nn(CCCC(=O)O)c(C)c1[N+](=O)[O-],-42.5
Cc1cccc2cc(CN(Cc3nnnn3Cc3ccco3)C3CCCC3)c3nnnn3c12,55.5*
COc1ccc(-c2nc3ccccc3c(=O)o2)cc1OC,-49.2
Cc1cc(C(=O)NNC(=S)NCc2ccccc2)no1,-44.5

# High-throughput results deposited in PubChem by Broad Institute.
